Like-named read-outs stand apart in the source and are kept apart here.
Columns and labels:
[1] = cited from earlier work
[2] = cited from earlier work; remark: listed apart in the source
[3] = weakly basic drug; cited from earlier work
[4] = single 100‐mg dose; cited from earlier work
[5] = type: in vivo, human; conditions: for clearance: CL; for half-life: t½
In short: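 Open-label, randomized 2-period, 2-sequence crossover in 12 healthy volunteers, fasted ≥10 h. Single 100 mg oral tablet with water to 240 mL, or 50 mg IV (1 mg/mL over 1.25 h). Plasma sampled 0–96 h and assayed by HPLC-MS/MS (LLOQ 3 ng/mL). Noncompartmental analysis used: CL/F = dose/AUC0‐∞. Log dose-normalized AUCs fitted by linear mixed-effect model; ratios exponentiated with 90% CI.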

[6] = Safety and tolerability evaluation in the absolute bioavailability study; type: in vivo, human
In short: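 Healthy subjects in a randomized crossover each received a single 100 mg oral tablet and a single 50 mg IV infusion over 1.25 h, fasted. Recorded as AEs: adverse drug reactions, illnesses with onset during study, exacerbation of previous illness, clinically significant physical-examination changes and abnormal objective test findings. Vital signs, ECG and laboratory parameters were monitored.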

[7] = parenteral formulation, rabbit; cited from earlier work
human blood = conditions: parenteral formulation, in vitro; cited from earlier work
[8] = Hepatic extraction estimate, well-stirred model; design: species or system human; conditions: hepatic blood flow of 87 L/h
[9] = once daily (QD), patients with advanced myeloid malignancies; cited from earlier work
[10] = in vitro data and data from the ADME study; cited from earlier work
[11] = test system: cytochrome P450 (CYP) 3A4/5; conditions: preclinical studies; cited from earlier work
[12] = cited from earlier work; remark: listed apart in the source
Human mass balance = type: in vivo; conditions: urine, po, 100 mg
[13] = 100 mg oral tablet, single dose, fasted
[14] = human, plasma, iv, 50 mg, arithmetic mean ± SD, 50 mg IV, single dose, fasted
[15] = human, plasma, iv, 50 mg, geometric mean (geometric CV, %), 50 mg IV, single dose, fasted
[16] = human, plasma, po, 100 mg, arithmetic mean ± SD, 100 mg oral tablet, single dose, fasted

Question: Which “Mean recovery of radioactivity in urine (as parent and metabolites)” value ([1]; single oral dose of 100‐mg/100‐µCi, 6 healthy volunteers) does the source give for [^14C]glasdegib here?
Answer: 49%

Question: For `CN1CC[C@@H](NC(=O)Nc2ccc(C#N)cc2)C[C@@H]1c1nc2ccccc2[nH]1` [Glasdegib], which Maximum tolerated dose ([2]; QD, patients with advanced solid tumor) is on record?
Answer: 320 mg

Question: What about the Tolerability ([2]; single dose of 320 mg, patients with advanced tumors) of the same compound?
Answer: well tolerated

Question: What about the “Solubility, pH dependence” value [3] of the same compound?
Answer: decreasing solubility as pH increases

Question: And the “Effect of proton‐pump inhibitors on glasdegib PK” value [4]?
Answer: do not have a clinically relevant effect

Question: What about the “AUC0‐last(dn), dose normalized geometric mean from the statistical model” value ([5]; 50 mg IV) of the same compound?
Answer: 96.98 ng·h/mL/mg

Question: And the “AUC0‐∞(dn), dose normalized geometric mean from the statistical model” value ([5]; 50 mg IV)?
Answer: 98.90 ng·h/mL/mg

Question: What about the “Intersubject variability in CL, %CV of the geometric mean” value ([5]; 50 mg IV) of the same compound?
Answer: 38%

Question: And the “t½, arithmetic mean ± SD” value ([5]; 50 mg IV, single dose, fasted)?
Answer: 13.78 ± 2.97 h

Question: What about the “AUC0‐last(dn), dose normalized geometric mean from the statistical model” value ([5]; 100 mg oral tablet) of the same compound?
Answer: 74.88 ng·h/mL/mg

Question: And the “AUC0‐∞(dn), dose normalized geometric mean from the statistical model” value ([5]; 100 mg oral tablet)?
Answer: 76.28 ng·h/mL/mg

Question: And the “Intersubject variability in CL/F, %CV of the geometric mean” value ([5]; 100 mg oral tablet)?
Answer: 38%

Question: And the “CL/F, arithmetic mean ± SD” value [5, 13]?
Answer: 13.87 ± 4.51 L/h

Question: And the “CL/F, geometric mean (geometric CV, %)” value [5, 13]?
Answer: 13.10 (38) L/h

Question: And the “t½, arithmetic mean ± SD” value [5, 13]?
Answer: 14.26 ± 2.45 h

Question: What about the “CL/F, arithmetic mean ± SD” value ([5]; 100 mg oral tablet, single dose, fasted, listed as glasdegib) of the same compound?
Answer: 13.87 L/h

Question: What about the Tmax ([5]; human, plasma, iv, 50 mg) of the same compound?
Answer: 1.27 h

Question: And the AUC ([5]; human, plasma, iv, 50 mg, AUC0‐last, arithmetic mean ± SD, 50 mg IV, single dose, fasted)?
Answer: 5120 ± 2160 ng·h/mL

Question: And the AUC ([5]; human, plasma, iv, 50 mg, AUC0‐last, geometric mean (geometric CV, %), 50 mg IV, single dose, fasted)?
Answer: 4780 ng·h/mL

Question: And the AUC ([5]; human, plasma, iv, 50 mg, AUC0‐∞, arithmetic mean ± SD, 50 mg IV, single dose, fasted)?
Answer: 5220 ± 2210 ng·h/mL

Question: And the AUC ([5]; human, plasma, iv, 50 mg, AUC0‐∞, geometric mean (geometric CV, %), 50 mg IV, single dose, fasted)?
Answer: 4880 ng·h/mL

Question: And the clearance [5, 14]?
Answer: 181 mL/min

Question: What about the clearance [5, 15] of the same compound?
Answer: 171 mL/min

Question: What about the Cmax [5, 14] of the same compound?
Answer: 687 ± 197 ng/mL

Question: What about the Cmax [5, 15] of the same compound?
Answer: 665 ng/mL

Question: What about the half-life [5, 14] of the same compound?
Answer: 828 min

Question: And the bioavailability ([5]; human, plasma, oral, Absolute oral bioavailability, arithmetic mean ± SD, arithmetic mean ratios, without logarithmic transformation, of AUC0‐∞(dn) oral to IV)?
Answer: 78.5 ± 12.8%

Question: What about the Tmax ([5]; human, plasma, po, 100 mg) of the same compound?
Answer: 1.52 h

Question: And the AUC ([5]; human, plasma, po, 100 mg, AUC0‐last, arithmetic mean ± SD, 100 mg oral tablet, single dose, fasted)?
Answer: 7990 ± 3310 ng·h/mL

Question: And the AUC ([5]; human, plasma, po, 100 mg, AUC0‐last, geometric mean (geometric CV, %), 100 mg oral tablet, single dose, fasted)?
Answer: 7490 ng·h/mL

Question: And the AUC ([5]; human, plasma, po, 100 mg, AUC0‐∞, arithmetic mean ± SD, 100 mg oral tablet, single dose, fasted)?
Answer: 8160 ± 3440 ng·h/mL

Question: And the AUC ([5]; human, plasma, po, 100 mg, AUC0‐∞, geometric mean (geometric CV, %), 100 mg oral tablet, single dose, fasted)?
Answer: 7630 ng·h/mL

Question: What about the Cmax [5, 16] of the same compound?
Answer: 684 ± 155 ng/mL

Question: And the Cmax ([5]; human, plasma, po, 100 mg, geometric mean (geometric CV, %), 100 mg oral tablet, single dose, fasted)?
Answer: 668 ng/mL

Question: And the half-life [5, 16]?
Answer: 858 min

Question: What about the AEs reported ([6]; following 50 mg IV administration) of the same compound?
Answer: No AEs were reported

Question: And the “Number of AEs reported” value ([6]; following 100 mg oral tablet, 1 mild and 1 moderate, in 2 subjects)?
Answer: 2

Question: And the Tolerability ([6]; single 100‐mg oral and 50‐mg IV doses, healthy subjects)?
Answer: generally safe and well tolerated

Question: What about the “Peak ALT elevation, subject with moderate AE” value ([6]; treatment period 1 day 10, after oral 100 mg) of the same compound?
Answer: 3 × upper limit of normal

Question: And the “Local vascular tissue irritation” value [7]?
Answer: did not suggest that glasdegib was the cause of hemolysis in human blood and/or local vascular tissue irritation

Question: What about the “Hemolysis in human blood” value (human blood) of the same compound?
Answer: did not suggest that glasdegib was the cause of hemolysis in human blood

Question: And the Hepatic extraction [8]?
Answer: < 0.3

Question: And the “Maximum tolerated dose as a single agent” value [9]?
Answer: 400 mg

Question: And the “Plasma to whole blood partitioning” value [10]?
Answer: < 1

Question: What about the Metabolizing enzyme [11] of the same compound?
Answer: primarily metabolized by cytochrome P450 (CYP) 3A4/5

Question: And the “Impact of disintegration and dissolution on absorption kinetics” value ([12]; oral solution compared to instant‐release tablet)?
Answer: do not appear to impact the absorption kinetics

Question: And the “Geometric mean Cmax” value ([12]; single 100‐mg oral dose, 100‐mg maleate immediate release tablet, healthy subjects)?
Answer: 775.3 ng/mL

Question: And the “Administered parent dose recovered in the feces” value [1]?
Answer: 19.5%

Question: What about the “Contribution of the glucuronidation pathway via UGT1A9 to elimination” value [1] of the same compound?
Answer: only minor

Question: What about the “Major route of elimination” value [1] of the same compound?
Answer: primarily through CYP3A4 oxidation

Question: And the “Mean plasma renal clearance” value [1]?
Answer: 1.97 L/h

Question: What about the dose excreted (Human mass balance) of the same compound?
Answer: ≥ 49%
